Reference: ChEMBL document CHEMBL3046793, “Fungicidal property of Curcuma longa L. rhizome-derived curcumin against phytopathogenic fungi in a greenhouse” (2003)

Experiments:
Format in all cases: functional
Botrytis cinerea [1] = test: Fungicidal activity against Botryotinia fuckeliana infected first-leaf stage of cucumber plant at 50 mg/l applied as spray after 4 to 5 days under green house conditions relative to control
Phytophthora infestans [2] = test: Fungicidal activity against Phytophthora infestans infected second leaf-stage of tomato plant at 50 mg/l applied as spray after 4 days under green house conditions relative to control
Blumeria graminis [3] = test: Fungicidal activity against Blumeria graminis infected first-leaf stage of barley plant at 50 mg/l applied as spray under green house conditions relative to control
Rhizoctonia solani [4] = test: Fungicidal activity against Rhizoctonia solani infected in third leaf stage of rice plant at 50 mg/l applied as spray after 5 days under green house conditions relative to control
Pyricularia grisea [5] = test: Fungicidal activity against Magnaporthe grisea infected second leaf stage of rice plant at 50 mg/l applied as spray after 5 days under green house conditions relative to control
Puccinia recondita [6] = test: Fungicidal activity against Puccinia recondita infected first leaf stage of wheat plant at 50 mg/l applied as spray after 10 days under green house conditions relative to control
Botrytis cinerea [7] = test: Fungicidal activity against Botryotinia fuckeliana infected first-leaf stage of cucumber plant at 500 mg/l applied as spray after 4 to 5 days under green house conditions relative to control
Puccinia recondita [8] = test: Fungicidal activity against Puccinia recondita infected first leaf stage of wheat plant at 500 mg/l applied as spray after 10 days under green house conditions relative to control
Procedure, shortened: (§1)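 Whole-plant greenhouse spray assay: sample dissolved in DMSO, diluted in water with Tween 20 (250 µg/mL), 50 mL sprayed over two pots; plants held 1 day before inoculation with P. recondita; controls got Tween 20 solution. Control value = (untreated − treated disease area)/untreated × 100; three replicates.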

Botrytis cinerea [9] = test: Fungicidal activity against Botryotinia fuckeliana infected first-leaf stage of cucumber plant at 1000 mg/l applied as spray after 4 to 5 days under green house conditions relative to control
Rhizoctonia solani [10] = test: Fungicidal activity against Rhizoctonia solani infected in third leaf stage of rice plant at 1000 mg/l applied as spray after 5 days under green house conditions relative to control
Procedure, shortened: (§2)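 Rice at third leaf (three plants/pot) sprayed with sample in DMSO/Tween 20 (250 µg/mL) water; after 1 day inoculated by injecting at plant base R. solani inoculum (7-day wheat bran culture at 25 °C, macerated 500 g/L water). Held 5 days in lit chamber at 28 °C. Control value from diseased area against Tween-sprayed controls; triplicate.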

Pyricularia grisea [11] = test: Fungicidal activity against Magnaporthe grisea infected second leaf stage of rice plant at 1000 mg/l applied as spray after 5 days under green house conditions relative to control
Procedure, shortened: (§3)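 Rice at second leaf (three plants/pot) sprayed with sample (DMSO, diluted in water with 250 µg/mL Tween 20), greenhouse 1 day. Inoculated with conidia (1 × 10^6 spores/mL), 24 h at 25 °C and 100% RH, then 5 days lit at 26 ± 2 °C and 85% RH. Severity scored; control value from diseased area against Tween-sprayed controls; triplicate.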

Blumeria graminis [12] = test: Fungicidal activity against Blumeria graminis infected first-leaf stage of barley plant at 1000 mg/l applied as spray under green house conditions relative to control
Procedure, shortened: (§4)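 Barley at fully expanded first leaf (four plants/pot) sprayed with test material (DMSO stock diluted in water with Tween 20 at 250 µg/mL), greenhouse 1 day, then dusted with E. graminis conidia from infected barley (8 treated pots per source pot). Controls got Tween 20 solution. Control value = (untreated − treated disease area)/untreated × 100; triplicate.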

Rhizoctonia solani [13] = test: Fungicidal activity against Rhizoctonia solani infected in third leaf stage of rice plant at 500 mg/l applied as spray after 5 days under green house conditions relative to control
Phytophthora infestans [14] = test: Fungicidal activity against Phytophthora infestans infected second leaf-stage of tomato plant at 1000 mg/l applied as spray after 4 days under green house conditions relative to control
Pyricularia grisea [15] = test: Fungicidal activity against Magnaporthe grisea infected second leaf stage of rice plant at 500 mg/l applied as spray after 5 days under green house conditions relative to control; procedure, shortened: as §3
Phytophthora infestans [16] = test: Fungicidal activity against Phytophthora infestans infected second leaf-stage of tomato plant at 500 mg/l applied as spray after 4 days under green house conditions relative to control
Puccinia recondita [17] = test: Fungicidal activity against Puccinia recondita infected first leaf stage of wheat plant at 1000 mg/l applied as spray after 10 days under green house conditions relative to control; procedure, shortened: as §1
Blumeria graminis [18] = test: Fungicidal activity against Blumeria graminis infected first-leaf stage of barley plant at 500 mg/l applied as spray under green house conditions relative to control
Pyricularia grisea [19] = test: Fungicidal activity against Magnaporthe grisea infected second leaf stage of rice plant at 250 mg/l applied as spray after 5 days under green house conditions relative to control; procedure, shortened: as §3
Puccinia recondita [20] = test: Fungicidal activity against Puccinia recondita infected first leaf stage of wheat plant at 125 mg/l applied as spray after 10 days under green house conditions relative to control; procedure, shortened: as §1
Phytophthora infestans [21] = test: Fungicidal activity against Phytophthora infestans infected second leaf-stage of tomato plant at 125 mg/l applied as spray after 4 days under green house conditions relative to control
Pyricularia grisea [22] = test: Fungicidal activity against Magnaporthe grisea infected second leaf stage of rice plant at 125 mg/l applied as spray after 5 days under green house conditions relative to control; procedure, shortened: as §3
Botrytis cinerea [23] = test: Fungicidal activity against Botryotinia fuckeliana infected first-leaf stage of cucumber plant at 250 mg/l applied as spray after 4 to 5 days under green house conditions relative to control
Procedure, shortened: (§5)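 Cucumber at first leaf (one plant/pot) sprayed with sample in DMSO/Tween 20 (250 µg/mL) water; controls Tween 20 solution. After 1 day, leaf-sprayed with B. cinerea conidia (1 × 10^6 spores/mL; 15-day PDA culture, 20 °C), held 4-5 days at 20 °C. Control value calculated from diseased area against untreated plants; three replicates.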

Blumeria graminis [24] = test: Fungicidal activity against Blumeria graminis infected first-leaf stage of barley plant at 250 mg/l applied as spray under green house conditions relative to control; procedure, shortened: as §4
Puccinia recondita [25] = test: Fungicidal activity against Puccinia recondita infected first leaf stage of wheat plant at 250 mg/l applied as spray after 10 days under green house conditions relative to control; procedure, shortened: as §1
Rhizoctonia solani [26] = test: Fungicidal activity against Rhizoctonia solani infected in third leaf stage of rice plant at 125 mg/l applied as spray after 5 days under green house conditions relative to control; procedure, shortened: as §2
Blumeria graminis [27] = test: Fungicidal activity against Blumeria graminis infected first-leaf stage of barley plant at 125 mg/l applied as spray under green house conditions relative to control
Botrytis cinerea [28] = test: Fungicidal activity against Botryotinia fuckeliana infected first-leaf stage of cucumber plant at 125 mg/l applied as spray after 4 to 5 days under green house conditions relative to control; procedure, shortened: as §5
Phytophthora infestans [29] = test: Fungicidal activity against Phytophthora infestans infected second leaf-stage of tomato plant at 250 mg/l applied as spray after 4 days under green house conditions relative to control
Rhizoctonia solani [30] = test: Fungicidal activity against Rhizoctonia solani infected in third leaf stage of rice plant at 250 mg/l applied as spray after 5 days under green house conditions relative to control; procedure, shortened: as §2

Row | Structure (SMILES) | Activity (Botrytis cinerea [7]) [%] | Activity (Puccinia recondita [8]) [%] | Activity (Botrytis cinerea [9]) [%] | Activity (Rhizoctonia solani [10]) [%] | Activity (Pyricularia grisea [11]) [%] | Activity (Blumeria graminis [12]) [%] | Activity (Rhizoctonia solani [13]) [%] | Activity (Phytophthora infestans [14]) [%] | Activity (Pyricularia grisea [15]) [%] | Activity (Phytophthora infestans [16]) [%] | Activity (Puccinia recondita [17]) [%] | Activity (Blumeria graminis [18]) [%] | further results
1 | CN(C)S(=O)(=O)N(SC(F)(Cl)Cl)c1ccccc1 [DICHLOFLUANID] | – | – | – | – | – | – | – | – | – | – | – | – | Activity (Botrytis cinerea [1]): 92%; Activity (Phytophthora infestans [2]): 0%; Activity (Blumeria graminis [3]): 0%; Activity (Rhizoctonia solani [4]): 0%; Activity (Pyricularia grisea [5]): 0%; Activity (Puccinia recondita [6]): 0%
2 | N#Cc1c(Cl)c(Cl)c(Cl)c(C#N)c1Cl [CHLOROTHALONIL] | – | – | – | – | – | – | – | – | – | – | – | – | Activity (Botrytis cinerea [1]): 0%; Activity (Phytophthora infestans [2]): 95%; Activity (Blumeria graminis [3]): 0%; Activity (Rhizoctonia solani [4]): 0%; Activity (Pyricularia grisea [5]): 0%; Activity (Puccinia recondita [6]): 0%
3 | C=C1CCC2(C(C)C)CC12 (stereo not drawn) [SABINENE] | 0 | 0 | 0 | 0 | 0 | 0 | 0 | 0 | 0 | 0 | 0 | 0 | –
4 | CC12CCC(CC1)C(C)(C)O2 [EUCALYPTOL] | 0 | 0 | 0 | 0 | 0 | 0 | 0 | 0 | 0 | 0 | 0 | 0 | –
5 | CC1(C)C2CCC1(C)C(O)C2 (stereo not drawn) [BORNEOL] | 0 | 0 | 0 | 0 | 0 | 0 | 0 | 0 | 0 | 0 | 0 | 0 | –
6 | CC(C)=CC(=O)C[C@H](C)C1=CCC(C)=CC1 [TURMERONE] | 0 | 0 | 0 | 0 | 0 | – | 0 | 0 | 0 | 0 | 0 | 0 | –
7 | COc1cc(/C=C/C(=O)CC(=O)/C=C/c2ccc(O)c(OC)c2)ccc1O [CURCUMIN] | 40 | 100 | 70 | 85 | 0 | 0 | 63 | 100 | 0 | 100 | 100 | 0 | Activity (Pyricularia grisea [19]): 0%; Activity (Puccinia recondita [20]): 63%; Activity (Phytophthora infestans [21]): 57%; Activity (Pyricularia grisea [22]): 0%; Activity (Botrytis cinerea [23]): 15%; Activity (Blumeria graminis [24]): 0%; Activity (Puccinia recondita [25]): 76%; Activity (Rhizoctonia solani [26]): 26%; Activity (Blumeria graminis [27]): 0%; Activity (Botrytis cinerea [28]): 0%; Activity (Phytophthora infestans [29]): 85%; Activity (Rhizoctonia solani [30]): 45%
